This is an account of results in ChEMBL document CHEMBL1687840, “Vancomycin bonded to bone grafts prevents bacterial colonization” (Antimicrob Agents Chemother, 2011).

Active and inactive are the calls of the source. The rule behind the calls is not given here.

Data set [1] is filed under the species Homo sapiens. Put plainly: Binding affinity to human morselized allograft bone by immunohistochemical analysis. An outline of the steps: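 Human cancellous/cortical bone granules (0.5–2.0 mm), EDTA-treated, with covalently coupled VAN and washed until eluent gave no S. aureus disk-diffusion inhibition. PBS-washed ×3, blocked 1 h in 10% FBS/PBS, rabbit anti-VAN IgG (1:500) 12 h at 4°C, Alexa 488 anti-rabbit (1:1,000) 1 h RT, epifluorescence read-out. Uncoupled bone as control.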

The nature of data set [2]: Stability of the human bone graft-bound drug in air after 7 days by immunofluorescent staining. The note with it: 168 h. The class given is ADME. The procedure, abridged:
(§1)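 About 10 mg modified allograft held 7 days at 37°C in 1 ml water, PBS, DMEM-F-12 with 10% FBS, or S. aureus in TSB (bacteria removed by 30 min sonication in 1% SDS), or kept dry in air; then PBS-washed, blocked in 10% FBS/PBS 1 h, rabbit anti-VAN IgG 1:500 at 4°C 12 h, Alexa Fluor 488 anti-rabbit 1:1,000 RT 1 h, viewed by epifluorescence.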

A short description of data set [3]: Stability of the human bone graft-bound drug in water after 7 days by immunofluorescent staining. The data set is classed as ADME. The note with it: 168 h. The procedure, abridged: as §1
A short description of data set [4]: Stability of the human bone graft-bound drug in phosphate buffer saline after 7 days by immunofluorescent staining. The note with it: 168 h. The data set is classed as ADME. An outline of the steps: as §1
A short description of data set [5]: Stability of the human bone graft-bound drug in dulbecco modified eagle medium after 7 days by immunofluorescent staining. The data set is classed as ADME. The note with it: 168 h. An outline of the steps:
as §1

A short description of data set [6]: Stability of the human bone graft-bound drug 7 days after incubation with Staphylococcus aureus in trypticase soy broth by immunofluorescent staining. The data set is classed as ADME. The note with it: 168 h. The procedure, abridged:
as §1

Data set [7] deals with Staphylococcus aureus. The experiment in a line: Antibacterial activity against Staphylococcus aureus Xen36 infected in drug treated human morselized bone allograft assessed as inhibition of biofilm formation after 5 hrs by confocal laser scanning microscopy. The data set is classed as functional, organism-based. An outline of the steps: (§2)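 Allograft morsels challenged with S. aureus (1 ml, 1 × 10^4 CFU/ml) in TSB at 37°C without agitation for 5 or 12 h, washed three times in PBS, stained with Live/Dead BacLight (20 min, RT), imaged by confocal laser scanning microscopy with Z-plane optical sectioning and reconstruction.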

The test system of data set [8] is Staphylococcus aureus. The experiment in a line: Antibacterial activity against Staphylococcus aureus Xen36 infected in drug treated human morselized bone allograft assessed as inhibition of biofilm formation after 12 hrs by confocal laser scanning microscopy. The data set is classed as functional, organism-based. An outline of the steps: as §2
For data set [9], the system named is Staphylococcus aureus. Put plainly: Antibacterial activity against Staphylococcus aureus Xen36 infected in drug treated human morselized bone allograft assessed as inhibition of biofilm formation after 6 hrs by scanning electron microscopy. The data set is classed as functional, organism-based. An outline of the steps:
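Allograft morsels exposed to S. aureus in TSB for 6 h, then examined by scanning electron microscopy at low magnification, ×1,500 and ×4,000 for adherent bacteria and biofilm.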

For data set [10], the system named is Escherichia coli. Put plainly: Antibacterial activity against Escherichia coli DH5[alpha] infected in drug treated human morselized bone allograft assessed as reduction of bacterial count after up to 12 hrs by colony counting. The data set is classed as functional, organism-based. The procedure, abridged:
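Sterilized allograft granules (0.5–2.0 mm, human cancellous/cortical) incubated without agitation at 37°C in TSB with 1 ml of 1 × 10^4 CFU/ml bacteria (overnight TSB culture, 250 rpm, 37°C) for 2, 5, 8 or 12 h; washed three times with PBS, three more times, sonicated 5 min in 0.3% Tween 80/PBS, serially diluted, plated on Petrifilms and colonies counted; S. aureus shown as % of control per time point.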

The subject of data set [11] is Staphylococcus aureus. The experiment in a line: Antibacterial activity against Staphylococcus aureus Xen36 infected in drug treated human morselized bone allograft assessed as reduction of bacterial count after 12 hrs followed by additional 4 hrs in presence of 10 ug/ml of drug by colony counting. The data set is classed as functional, organism-based. An outline of the steps:
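Control or modified allograft incubated with S. aureus (1 ml, 10^4 CFU/ml) in TSB 12 h, either with 10 μg/ml solution VAN added alongside inoculum, or washed, transferred and given 4 h in TSB with 10 μg/ml VAN; after 16 h total, washed, adherent bacteria sonicated off, plated and counted, expressed as % of control per condition.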

The nature of data set [12]: Cytotoxicity in human FOB on drug treated bone allograft assessed as morphological changes after 48 hrs by propidium iodide staining. An outline of the steps:
(§3)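 Cortical allograft pieces (1 × 1 cm; 70% ethanol, PBS and medium rinses, 10 min UV) seeded with 1 ml of 50,000 cells/ml hFOB in DMEM-F-12 with 10% FBS; after 48 h fixed (4% paraformaldehyde), permeabilized (0.1% Triton X-100), stained with Alexa 488-phalloidin and propidium iodide 30 min RT, imaged by confocal microscopy.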

Data set [13] can be described thus: Cytotoxicity in human FOB on drug treated bone allograft assessed as changes on cytoskeletal architecture after 48 hrs by propidium iodide staining. An outline of the steps: as §3
Data set [14] is described as follows: Cytotoxicity in human FOB on drug treated bone allograft assessed as increase of protein level after 1 day. The note with it: 24 h. An outline of the steps: (§4)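 hFOB cells cultured on sterilized flat cortical allograft in DMEM-F-12 with 10% FBS for 1 or 3 days, lysed with M-PER buffer 30 min with shaking; total protein by Bradford assay as index of adhesion and proliferation; at least three experiments, means ± standard errors.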

Data set [15] in a line: Cytotoxicity in human FOB on drug treated bone allograft assessed as increase of protein level after 3 days. The note with it: 72 h. The procedure, abridged:
as §4

The nature of data set [16]: Cytotoxicity in human FOB on drug treated bone allograft assessed as release of lactate dehydrogenase after 1 day. The note with it: 24 h. The procedure, abridged:
(§5)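 hFOB cells grown on flat cortical allograft 1 or 3 days; LDH released into medium measured with Tox-7 kit, given as percentage of released over total cellular LDH, normalized to day 1 controls; at least three experiments, means ± standard errors.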

A short description of data set [17]: Cytotoxicity in human FOB on drug treated bone allograft assessed as release of lactate dehydrogenase after 3 days. The note with it: 72 h. The procedure, abridged: as §5

As for `CN[C@H](CC(C)C)C(=O)N[C@H]1C(=O)N[C@@H](CC(N)=O)C(=O)N[C@H]2C(=O)N[C@H]3C(=O)N[C@H](C(=O)N[C@H](C(=O)O)c4cc(O)cc(O)c4-c4cc3ccc4O)[C@H](O)c3ccc(c(Cl)c3)Oc3cc2cc(c3O[C@@H]2O[C@H](CO)[C@@H](O)[C@H](O)[C@H]2O[C@H]2C[C@](C)(N)[C@H](O)[C@H](C)O2)Oc2ccc(cc2Cl)[C@H]1O` [VANCOMYCIN], the outcome in data set [1], in data set [7], in [8], in data set [9] and in data set [11] was Active. Also, the Stability entry in data set [2], in data set [3], in [4], in data set [5] and in data set [6] was “Stable” in each case. In addition, the result in data set [10] was inactive. The Activity entry is recorded as “Non-toxic” in data set [12]; “Non-toxic” in [13]; “Toxic” in [14]; “Non-toxic” in data set [15]; “Non-toxic” in data set [16]; “Non-toxic” in [17].
